≈ marks a conversion by molar mass, not a printed value. Calls of active or inactive are those of the source.
Tests used:
[1] = Aqueous solubility of compound in PBS at 1 mg after 18 hrs by UV based analysis; type: physicochemical
In short: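 Undissolved material removed by centrifugation at 5,000g for 45 min. UV absorption compared with a fully saturated 1-propanol solution; solubility derived by linear regression.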

[2] = target: T1, DNA topoisomerase 2-alpha (Homo sapiens, UniProt P11388); assay: Inhibition of human topoisomerase 2alpha mediated decatenation at 30 uM using kDNA as susbtrate preincubated for 20 mins followed by substrate and ATP addition and measured after 1 hr by ethidium bromide staining based gel electrophoresis method relative to control
T1 sequence (P11388 whole entry): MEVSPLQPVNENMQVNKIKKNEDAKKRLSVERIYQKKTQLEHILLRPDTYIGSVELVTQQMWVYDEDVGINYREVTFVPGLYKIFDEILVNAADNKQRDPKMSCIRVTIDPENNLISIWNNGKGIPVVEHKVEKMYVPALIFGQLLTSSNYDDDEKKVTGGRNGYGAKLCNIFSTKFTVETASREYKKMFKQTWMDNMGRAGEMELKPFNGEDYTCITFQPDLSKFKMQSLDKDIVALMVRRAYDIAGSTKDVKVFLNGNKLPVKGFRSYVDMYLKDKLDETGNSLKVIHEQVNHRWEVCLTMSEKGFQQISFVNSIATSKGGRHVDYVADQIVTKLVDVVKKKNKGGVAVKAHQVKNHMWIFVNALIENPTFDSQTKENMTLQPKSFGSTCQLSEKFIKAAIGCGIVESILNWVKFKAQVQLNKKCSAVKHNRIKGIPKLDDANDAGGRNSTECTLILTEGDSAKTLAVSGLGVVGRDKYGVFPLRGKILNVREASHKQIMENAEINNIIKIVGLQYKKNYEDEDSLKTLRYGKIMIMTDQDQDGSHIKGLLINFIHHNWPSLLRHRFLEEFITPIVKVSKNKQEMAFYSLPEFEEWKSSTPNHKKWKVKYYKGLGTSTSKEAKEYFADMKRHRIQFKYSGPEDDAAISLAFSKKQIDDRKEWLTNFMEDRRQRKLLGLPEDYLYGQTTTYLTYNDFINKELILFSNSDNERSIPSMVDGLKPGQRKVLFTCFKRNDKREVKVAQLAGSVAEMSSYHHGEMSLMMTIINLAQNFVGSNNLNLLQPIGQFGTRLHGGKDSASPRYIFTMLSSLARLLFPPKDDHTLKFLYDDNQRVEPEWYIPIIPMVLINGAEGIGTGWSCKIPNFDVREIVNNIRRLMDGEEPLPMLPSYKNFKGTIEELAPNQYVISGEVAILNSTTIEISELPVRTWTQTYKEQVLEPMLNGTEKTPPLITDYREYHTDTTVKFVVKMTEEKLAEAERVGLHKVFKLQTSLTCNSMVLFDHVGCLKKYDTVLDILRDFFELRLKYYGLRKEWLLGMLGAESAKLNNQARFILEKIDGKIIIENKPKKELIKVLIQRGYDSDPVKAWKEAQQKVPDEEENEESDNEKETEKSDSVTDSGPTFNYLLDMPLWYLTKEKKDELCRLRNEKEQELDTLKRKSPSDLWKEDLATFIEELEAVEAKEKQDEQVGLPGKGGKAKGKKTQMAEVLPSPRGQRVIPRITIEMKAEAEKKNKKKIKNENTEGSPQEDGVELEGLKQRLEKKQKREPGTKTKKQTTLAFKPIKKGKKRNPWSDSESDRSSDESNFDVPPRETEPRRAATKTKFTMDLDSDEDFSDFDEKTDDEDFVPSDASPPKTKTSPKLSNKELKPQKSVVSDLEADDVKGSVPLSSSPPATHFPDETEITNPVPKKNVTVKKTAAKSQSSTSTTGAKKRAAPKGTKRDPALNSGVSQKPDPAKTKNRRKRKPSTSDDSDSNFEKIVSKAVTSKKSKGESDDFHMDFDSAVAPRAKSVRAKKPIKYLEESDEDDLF
In short: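 Human TOP2A (3 U) preincubated 20 min at 37 °C with compound at 30 μM in 1.2% DMSO. Reaction started with 2 mM ATP and 35 ng kDNA and run 1 h at 37 °C. Products resolved on 0.8% agarose in TBE with 0.2 μg/mL ethidium bromide; decatenated bands compared with vehicle.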

[3] = target: T1, DNA topoisomerase 2-alpha; assay: Inhibition of topoisomerase 2alpha in human SW620 organoids transfected with EcadPro-RFP reporter assessed as reversion of epithelial-mesenchymal transition by measuring increase in E-cadherin expression at 10 uM after 72 hrs by Hoechst 33342 staining based mCherryRFP reporter gene assay
In short: (§1)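 SW620 cells stably carrying VimPro-GFP or EcadPro-mCherry (puromycin selected) grown as organoids and dosed 72 h. Stained with 16 μM Hoechst 33342 for 1 h and imaged as 15 z-layers, 26.5 μm apart. Nuclei segmented and GFP- or mCherry-positive cells counted above background thresholds. Percent positive cells normalised to DMSO.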

SW-620 [4] = assay: Cytotoxicity against human SW620 organoids assessed as cell death with loss of membrane integrity after 72 hrs by CellTox Green assay; type: functional, cell-based; details: SW-620, 72 h
In short: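 SW620 tumor organoids exposed 72 h to inhibitor over 0–40 μM together with CellTox Green Express (0.5X). Whole-well mean fluorescence imaged (ex 488, em 500–550 nm). Normalised to lysis buffer as 0% viability and 0.4% DMSO as 100% viability.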

[5] = target: T1, DNA topoisomerase 2-alpha; assay: Inhibition of topoisomerase 2alpha in human SW620 organoids transfected with VimPro-GFP reporter assessed as reversion of epithelial-mesenchymal transition by measuring reduction in vimentin expression up to 40 uM after 72 hrs by Hoechst 33342 staining based GFP reporter gene assay; in short: as §1
Mus musculus = assay: Apparent volume of drug distribution in CD-1 mouse at 50 mg/kg, ip by LC-MS/MS analysis; type: ADME, organism-based; details: in vivo
In short: (§2)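 Female CD-1 mice, single IP injection at 50 mg/kg in 100% DMSO. Sampling from 0.25 to 24 h, three mice per time point (21 per compound). Heparinised blood was spun to plasma, mixed 1:1 with acidified acetonitrile (0.1% formic acid or 0.1% TFA depending on compound), centrifuged, then measured by LC-MS/MS.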

[6] = AUC(0 to t) in CD-1 mouse at 50 mg/kg, ip by LC-MS/MS analysis; type: ADME, organism-based; details: in vivo; in short: as §2
[7] = target: T1, DNA topoisomerase 2-alpha; assay: Inhibition of topoisomerase 2alpha in human SW620 organoids transfected with EcadPro-RFP reporter assessed as reversion of epithelial-mesenchymal transition by measuring increase in E-cadherin expression up to 40 uM after 72 hrs by Hoechst 33342 staining based mCherryRFP reporter gene assay; in short: as §1
[8] = Half life of terminal disposition phase in CD-1 mouse at 50 mg/kg, ip by LC-MS/MS analysis; type: ADME, organism-based; details: in vivo, read-out: t1/2lambda (converted); in short: as §2
SW-620 [9] = assay: Antiinvasive activity in human SW620 organoids transduced with NucLight-Red virus assessed as inhibition of cell invasion at 10 uM incubated for 72 hrs and measured after 72 hrs by matrigel based fluorescence analysis; type: functional
In short: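 NucLight-Red-labelled SW620 organoids treated 72 h at 10 μM in 0.1% DMSO, then dissociated. 5,000 live cells per well seeded in 50% Matrigel in the upper chamber of a migration plate, 0.5% FBS above and 20% FBS below. Invading cells tracked by bottom-side fluorescence over days, six replicates per condition.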

[10] = target: T1, DNA topoisomerase 2-alpha; assay: Inhibition of topoisomerase 2alpha dependent TCF transcription in human SW620 organoids transduced with TOPflash luminescent reporter after 72 hrs by luciferase based TOPFlash reporter gene assay
In short: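 SW620 cells stably carrying pCDH-TOPflash-luc grown as organoids: 5,000 cells per U-bottom well in phenol red-free RPMI with 5% FBS and 2% Matrigel, 72 h. Inhibitor then applied 72 h. One-Glo luciferase and CellTiter-Glo 3D added 1:1. Luciferase signal normalised to viability, then to DMSO controls.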

[11] = Cmax in CD-1 mouse at 50 mg/kg, ip by LC-MS/MS analysis; type: ADME, organism-based; set-up: dose 50 mg/kg, route intraperitoneal; details: in vivo; in short: as §2
[12] = Half life in CD-1 mouse microsomes measured up to 1 hr by LC-MS analysis; type: ADME, Microsome
In short: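 Female CD-1 mouse liver microsomes (0.5 mg/mL), substrate 1 μg/mL and 1.5 mM NADPH in 0.1 M phosphate buffer pH 7.4 at 37 °C. Samples taken from 0 to 60 min and quenched with an equal volume of acetonitrile. Parent compound remaining measured by LC-MS/MS without internal standard.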

[13] = Drug metabolism in CD-1 mouse active microsomes assessed as CYP450-mediated oxidative phase 1 metabolite formation measured within 30 mins by LC-MS/MS analysis; type: ADME; details: 0.5 h
[14] = Drug metabolism in CD-1 mouse active microsomes assessed as CYP450-mediated oxidative phase 1 metabolite formation by LC-MS/MS analysis
[15] = Clearance in CD-1 mouse at 50 mg/kg, ip by LC-MS/MS analysis; type: ADME, organism-based; details: in vivo; in short: as §2
SW-620 [16] = assay: Induction of early stage cell death in human SW620 organoids transfected with EcadPro-RFP reporter assessed as loss of RFP reporter activity at 40 uM at after 72 hrs by Hoechst 33342 staining based mCherryRFP reporter gene assay; details: sw-620, 72 h
SW-620 [17] = assay: Induction of apoptosis in human SW620 organoids assessed as increase in cleaved caspase 3/7 level at 40 uM after 72 hrs by caspase-glo 3/7 luminescence assay relative to control; type: functional
In short: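 SW620 cells, 2,000 per well in 384-well ultra-low attachment plates with 2% Matrigel, grown 72 h into organoids, then dosed 72 h. Caspase-Glo 3/7 reagent added 1:1 and shaken 30 min; luminescence read. Staurosporine served as positive control and 0.4% DMSO as negative control.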

SW-620 [18] = assay: Anticlonogenic activity against human SW620 cells assessed as loss of cancer stem cell stemness by measuring inhibition of colony formation at 10 uM incubated for 24 hrs followed by replating and measured after 7 days by clonogenic assay; type: functional, cell-based
[19] = target: T1, DNA topoisomerase 2-alpha; assay: Inhibition of topoisomerase 2alpha dependent TCF transcription in human SW620 organoids transduced with TOPflash luminescent reporter at 10 uM after 72 hrs by luciferase based TOPFlash reporter gene assay
SW-620 [20] = assay: Cytotoxicity against human SW620 organoids assessed as growth inhibition at 10 uM after 72 hrs by brightfield imaging of organoid volume
[21] = Tmax in CD-1 mouse at 50 mg/kg, ip by LC-MS/MS analysis; type: ADME, organism-based; details: in vivo; in short: as §2
[22] = Metabolic stability in CD-1 mouse inactive microsomes incubated for 1 hr by LC-MS/MS analysis; type: ADME, Microsome
[23] = target: T1, DNA topoisomerase 2-alpha; assay: Poison activity at topoisomerase 2alpha in human SW620 cells assessed as induction of DNA double stranded break by measuring gamma H2AX phosphorylation up to 40 uM after 6 hrs by Hoechst-33342 staining based immunofluorescence assay; type: cell-based
In short: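 SW620 monolayers, 20,000 cells per well, treated with compound for 6 or 24 h. Fixed in 4% paraformaldehyde, then permeabilised and blocked. Stained with γ-H2AX antibody overnight at 4 °C, FITC secondary antibody, and Hoechst 33342, then imaged at 20x.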

[24] = target: T1, DNA topoisomerase 2-alpha; assay: Inhibition of topoisomerase 2alpha in human SW620 organoids transfected with VimPro-GFP reporter assessed as reversion of epithelial-mesenchymal transition by measuring reduction in vimentin expression at 10 uM after 72 hrs by Hoechst 33342 staining based GFP reporter gene assay; in short: as §1
[25] = Drug metabolism in CD-1 mouse active microsomes assessed as metabolite formation at rate of biphasic kinetics by LC-MS/MS analysis; type: ADME, Microsome
[26] = Drug metabolism in CD-1 mouse active microsomes assessed as metabolite formation at rate of first-order kinetics by LC-MS/MS analysis; type: ADME, Microsome

In the case of `CC(=O)Nc1ccc2c(-c3cc(F)ccc3O)ccnc2c1O`, the solubility thermodynamic at 18 h [1] is reported as 450 µg/mL (≈ 1440 µM), the inhibition [2] is reported as 99% and the inhibition [3] is reported as “Active”. For the same compound, the EC50 (SW-620 [4]) was > 30000 nM, the inhibition [5] was “Active” and the Vz (Mus musculus) was 10.9 L/kg. The AUC(0-t) [6] was 12500 ng·h/mL, the inhibition [7] was “Active” and the half-life [8] was 118 min. The inhibition (SW-620 [9]) was “Active”, the IC50 [10] was 2400 nM and the Cmax [11] was 19000 ng/mL. The t1/2 [12] was 6.72 min, the Drug metabolism [13] was “Metabolite_Detected” and the Drug metabolism [14] was “Metabolite_Notdetected”. The CL/F [15] was 64.5 mL/min/kg, the Activity (SW-620 [16]) was “Active” and the Activity (SW-620 [17]) was “Active”. For the same compound, the inhibition (SW-620 [18]) was “Active”, the inhibition [19] was “Active” and the “growth inhibition (GI)” value (SW-620 [20]) was “Active”. The Tmax [21] was 15 min, the Stability [22] was “Stable” and the Activity [23] was “Not Active”. For the same compound, the inhibition [24] was “Active”.

For `CC(=O)Nc1ccc2c(-c3ccsc3)ccnc2c1O`, the inhibition [2] was 92%, the Drug metabolism [25] was “Metabolite_Detected” and the Drug metabolism [13] was “Metabolite_Detected”. The Drug metabolism [14] was “Metabolite_Notdetected”, the Drug metabolism [26] was “Metabolite_Notdetected” and the Stability [22] was “Stable”.
